The results in this text go back to ChEMBL document CHEMBL3297729, “Design, synthesis and biological activity of piperlongumine derivatives as selective anticancer agents” (Eur J Med Chem, 2014).

pIC50: −log10 of the molar value. The source made the active and inactive calls. The rule behind the calls is not given here.

For one series, the system named is MDA-MB-231. Kind of series: Cytotoxicity against human MDA-MB-231 cells after 72 hrs by MTT assay. The format is functional, cell-based. Particulars: MDA-MB-231, 72 h. The procedure, abridged: (§1)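 MTT assay. Cells seeded at 5 × 10^3/well and grown 24 h at 37 °C in humidified 5% CO2. Compounds added at a range of concentrations in triplicate wells, with 0.1% DMSO as control, for 72 h. MTT (5 mg/mL solution) added for a further 4 h. Formazan dissolved in DMSO and absorbance read at 570 nm. IC50 derived by the Logit method.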

The test system of the next series is HCT-116. Kind of series: Cytotoxicity against human HCT116 cells after 72 hrs by MTT assay. The following applies: HCT-116, 72 h. It is filed as functional, cell-based. The procedure, abridged: as §1
(In general: Formazan colour is commonly taken as a measure of viable cells.)

For series [1], the system named is A549. Kind of series: Cytotoxicity against human A549 cells after 72 hrs by MTT assay. The format is functional, cell-based. Particulars: A549, 72 h. The procedure, abridged: as §1
Series [2] in a line: Cytotoxicity against human ZR75-30 cells after 72 hrs by MTT assay. It is filed as functional, cell-based. The following applies: ZR-75-30, 72 h. In a few lines:
as §1

The test system of a further series is MRC5. Kind of series: Cytotoxicity against human MRC5 cells after 72 hrs by MTT assay. The format is cell-based. Particulars: MRC5, 72 h. In a few lines:
as §1

The next series has as its system WI-38. The series can be described thus: Cytotoxicity against human WI38 cells after 72 hrs by MTT assay. The following applies: WI-38, 72 h. It is filed as cell-based. The procedure, abridged:
as §1

Series [3] is described as follows: Cytotoxicity against human Hep3B cells after 72 hrs by MTT assay. The format is functional, cell-based, Hep 3B2. In a few lines: as §1
Series [4] relates to A549. The series can be described thus: Antitumor activity against human A549 cells xenografted in BALB/C nude mouse assessed as inhibition of tumor growth at 2 mg/kg, ip administered for 14 days. Particulars: 336 h, route intraperitoneal. The format is functional. (A xenograft is tissue or cells of one species grown in another, often human tumour cells in immunodeficient mice.)

The next series concerns Mus musculus. The series can be described thus: Toxicity in human A549 cells xenografted BALB/C nude mouse assessed as reduction of body weight at 2 mg/kg, ip administered for 14 days. It is filed as organism-based. Details: dose 2 mg/kg, route intraperitoneal. The following applies: in vivo, 336 h. The procedure, abridged: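 Male BALB/C nude mice (18–20 g) implanted sc in the right axilla with A549 cells. Dosing began at tumor volume about 100–300 mm3 (day 17): 2 mg/kg ip daily for 14 days, in normal saline with tween-80 as solubilizer. Six mice per treatment group, eight controls. Caliper tumor volume (1/2·a·b²) and body weight recorded every 4 days. Sacrifice on days 30–33 and tumors excised.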

Series [5] deals with A549. The series can be described thus: Increase of ROS level in human A549 cells at 10 uM after 1 hr by fluorescence microscopic analysis. It is filed as functional, cell-based. The procedure, abridged: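 Cells treated with compound or DMSO for 1 h, then loaded with 10 μM DCFH-DA for 30 min at 37 °C. Washed twice with PBS and imaged at once by fluorescence microscopy. Mean fluorescence compared with control.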

Series [6] is described as follows: Selectivity ratio of IC50 for human MRC5 cells to IC50 for human ZR75-30 cells. The format is ADME, cell-based. The following applies: MRC5 cells versus ZR75-30 cells, read-out: Ratio IC50.
Series [7] in a line: Selectivity ratio of IC50 for human MRC5 cells to IC50 for human MDA-MB-231 cells. The format is ADME, cell-based. The following applies: MRC5 cells versus MDA-MB-231 cells, read-out: Ratio IC50.
The nature of series [8]: Selectivity ratio of IC50 for human MRC5 cells to IC50 for human HCT116 cells. The format is ADME, cell-based, HCT-116. The following applies: MRC5 cells versus HCT116 cells, read-out: Ratio IC50.

What is called pIC50 is −log10 of the IC50, conventionally taken in molar units. In the case of `COc1cc(/C=C(\C)C(=O)N2CCC=C(N3CCOCC3)C2=O)cc(OC)c1OC`, the pIC50 (with MDA-MB-231; in the series on HCT-116; in the series with A549 [1]; in series [2]; in the series on MRC5) was below 4.00 throughout.

As to `CCCC/C(=C\c1cc(OC)c(OC)c(OC)c1)C(=O)N1CCC=C(Br)C1=O`, the pIC50 was 5.61 in the series on MDA-MB-231; 5.59 in the series with HCT-116; 5.59 in the series on A549 [1]; 5.04 in the series on WI-38; 4.83 in [3].

On to `COc1cc(/C=C(\C)C(=O)N2CCC=CC2=O)cc(OC)c1OC`, for which the pIC50 in the series with MDA-MB-231 is 4.93; in the series on HCT-116, 4.99; in the series on A549 [1], 4.62; in [2], 5.48; with MRC5 it was 4.71.

For `CCC/C(=C\c1cc(OC)c(OC)c(OC)c1)C(=O)N1CCC=C(Br)C1=O`, the pIC50 in the series with MDA-MB-231 is 5.63; in the series on HCT-116, 5.67; in the series with A549 [1] it was 5.58; in the series on WI-38, 5.30; in series [3] it was 5.26.

On to `CCCC/C(=C\c1cc(OC)c(OC)c(OC)c1)C(=O)N1CCC=C(Cl)C1=O`, for which the pIC50 in the series with MDA-MB-231 was 5.18; in the series with HCT-116 it was 5.12; in the series with A549 [1], 5.42; in the series on WI-38, 5.10; in series [3] it was 4.83.

Regarding `CC/C(=C\c1cc(OC)c(OC)c(OC)c1)C(=O)N1CCC=C(Cl)C1=O`, the negative-log IC50 (pIC50) in the series with MDA-MB-231 was 5.14; with HCT-116, 5.04; with A549 [1], 5.39; in the series with WI-38, 5.26; in [3], 4.72.

With `COc1cc(/C=C/C(=O)N2CCC=CC2=O)cc(OC)c1OC` [PIPLARTINE], the pIC50 is 5.07 with MDA-MB-231; 5.22 in the series with HCT-116; 4.64 in the series with A549 [1]; 5.23 in series [2]; 4.46 in the series with MRC5; 4.57 in the series with WI-38. In series [3], this compound showed a pIC50 of 4.16.

Regarding `COc1cc(/C=C(\C)C(=O)N2CCC=C(Br)C2=O)cc(OC)c1OC`, the pIC50 was 5.61 in the series on MDA-MB-231; 5.21 in the series with HCT-116; 5.57 in the series with A549 [1]; 5.15 with WI-38; 5.51 in series [3].

Regarding `CC/C(=C\c1cc(OC)c(OC)c(OC)c1)C(=O)N1CCC=C(Br)C1=O`, the pIC50 in the series on MDA-MB-231 is 5.67; with HCT-116, 5.52; in the series on A549 [1] it was 5.66; in the series on WI-38, 5.10; in series [3], 5.09.

On to `COc1cc(/C=C/C(=O)N2CCC=C(Br)C2=O)cc(OC)c1OC`, for which the pIC50 in the series on MDA-MB-231 was 5.56; in the series on HCT-116 it was 5.15; in the series with A549 [1], 5.32; in the series with WI-38 it was 4.69; in [3] it was 5.09.

A word on the inhibition in vivo: it is the relative decrease from the control value, in per cent. For `COc1cc(/C=C(\C)C(=O)N2CCC=C(Cl)C2=O)cc(OC)c1OC`, the pIC50 with MDA-MB-231 is 5.22; in the series on HCT-116 it was 5.01; with A549 [1], 5.40; in the series on WI-38, 4.71; in series [3], 4.78. The inhibition in vivo at 2 mg/kg in the series with A549 [4] was 48.6%. Besides, in the series with Mus musculus, the Activity result is given as “Non-toxic”. In addition, in the series with A549 [5], the outcome was Active.

For the compound `CC/C(=C\c1cc(OC)c(OC)c(OC)c1)C(=O)N1CCC=CC1=O`, the pIC50 was 4.63 with MDA-MB-231; 4.91 in the series with HCT-116; 4.75 in the series with A549 [1]; 5.50 in [2]; 4.87 in the series on MRC5.

Take `COc1cc(/C=C/C(=O)N2CCC=C(N3CCOCC3)C2=O)cc(OC)c1OC`: the pIC50 with MDA-MB-231 is below 4.00; in the series on HCT-116 it was 4.33; in the series on A549 [1], below 4.00; in series [2], 4.28; with MRC5, 4.25.

Consider `CCC/C(=C\c1cc(OC)c(OC)c(OC)c1)C(=O)N1CCC=C(N2CCOCC2)C1=O`, for which the pIC50 was below 4.00 with MDA-MB-231; below 4.00 with HCT-116; below 4.00 in the series on A549 [1]; below 4.00 in series [2]; 4.28 in the series on MRC5.

For the compound `COc1cc(/C=C/C(=O)N2CCC=C(Cl)C2=O)cc(OC)c1OC`, the pIC50 was 5.17 in the series with MDA-MB-231; 5.37 with HCT-116; 4.70 in the series with A549 [1]; 5.35 in series [2]; 4.84 with MRC5. In addition, the selectivity ratio in series [6], in series [7] and in [8] was 2 each time.

As for `CC/C(=C\c1cc(OC)c(OC)c(OC)c1)C(=O)N1CCC=C(N2CCOCC2)C1=O`, the negative-log IC50 (pIC50) (in the series on MDA-MB-231; in the series with HCT-116; in the series on A549 [1]; in series [2]; in the series on MRC5) was below 4.00 throughout.

In the case of `CCC/C(=C\c1cc(OC)c(OC)c(OC)c1)C(=O)N1CCC=C(Cl)C1=O`, the pIC50 with MDA-MB-231 was 5.09; in the series with HCT-116, 5.09; in the series with A549 [1], 5.42; with WI-38, 4.98; in [3], 4.65.
